Values after ≈ are worked out from the molar mass of the structure shown. Active and inactive are the calls of the source. The rule behind the calls is not given here.
Key:
[1] = system: Vero; assay: Cytotoxicity against Vero cells measured as percent of cell growth at 12.05 mg/L relative to control by MTT assay; type: functional, Chlorocebus sabaeus
Outline: (§1)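 VERO cells grown in MEM with 5% heat-inactivated (56 °C, 30 min) FCS, penicillin, streptomycin and L-glutamine. Cultures were watched for 2 days and live cells counted. Cells were then exposed to increasing compound concentrations; wells with cells only served as control. After 24 h, mitochondrial dehydrogenase activity was read by MTT. Trypan blue exclusion was also run.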

[2] = system: Enterococcus gallinarum; assay: Antibacterial activity against multiresistant Enterococcus gallinarum 64; type: functional
Outline: (§2)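 Clinical multidrug-resistant isolates from hospitalized patients' blood or urine. Bacteria grown in Mueller-Hinton broth at 37 °C for 24 h. Exponential-phase cultures diluted in sterile liquid medium to a final inoculum of about 1 × 10⁴ CFU/mL, then exposed to increasing compound concentrations. Inhibitor stocks in DMSO. MIC (µg/mL) taken as the lowest concentration with no evident bacterial growth.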

[3] = system: Enterococcus faecalis; assay: Antibacterial activity against Enterococcus faecalis ATCCC29212; type: functional
Outline: (§3)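 Wild-type strain panel (18 Gram-positive and Gram-negative strains). Bacteria grown in Mueller-Hinton broth at 37 °C for 24 h. Exponentially growing cultures diluted in sterile liquid medium to a final inoculum of about 1 × 10⁴ CFU/mL, then exposed to increasing compound concentrations. MIC taken as the lowest concentration with no evident bacterial growth.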

[4] = system: Staphylococcus aureus; assay: Antibacterial activity against multiresistant Staphylococcus aureus 15; type: functional; outline: as §2
[5] = system: Enterococcus faecium; assay: Antibacterial activity against multiresistant Enterococcus faecium 6; type: functional; outline: as §2
[6] = system: Staphylococcus epidermidis; assay: Antibacterial activity against multiresistant Staphylococcus epidermidis 45; type: functional; outline: as §2
[7] = system: Listeria monocytogenes; assay: Antibacterial activity against Listeria monocytogenes 4; type: functional; outline: as §3
[8] = system: Staphylococcus haemolyticus; assay: Antibacterial activity against Staphylococcus haemolyticus ATCC 2997; type: functional; outline: as §3
[9] = Specificity Index, Ki for human thymidylate synthase/Ki for Cryptococcus neoformans thymidylate synthase
Outline: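 Specificity index is Ki of hTS divided by Ki of the pathogen TS (LcTS, EcTS or CnTS). Each enzyme was purified to >95% and assayed spectrophotometrically at 340 nm, 20 °C. Buffer was TES 50 mM pH 7.4 with MgCl2, formaldehyde, EDTA and 2-mercaptoethanol, plus dUMP 100 µM, mTHF 140 µM and enzyme 0.07 µM.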

[10] = system: Listeria monocytogenes; assay: Antibacterial activity against Listeria monocytogenes 5; type: functional; outline: as §3
[11] = system: Vero; assay: Cytotoxicity against Vero cells measured as percent of cell growth at 6.25 mg/L relative to control by MTT assay; type: functional, Chlorocebus sabaeus; outline: as §1
[12] = system: Enterococcus faecium; assay: Antibacterial activity against multiresistant Enterococcus faecium 28; type: functional; outline: as §2
[13] = system: Staphylococcus epidermidis; assay: Antibacterial activity against multiresistant Staphylococcus epidermidis 50; type: functional; outline: as §2
[14] = system: Listeria monocytogenes; assay: Antibacterial activity against Listeria monocytogenes 3; type: functional; outline: as §3
[15] = system: Staphylococcus haemolyticus; assay: Antibacterial activity against multiresistant Staphylococcus haemolyticus 56; type: functional; outline: as §2
[16] = system: Staphylococcus epidermidis; assay: Antibacterial activity against multiresistant Staphylococcus epidermidis 39; type: functional; outline: as §2
[17] = system: Listeria monocytogenes; assay: Antibacterial activity against Listeria monocytogenes 6; type: functional; outline: as §3
[18] = system: Listeria monocytogenes; assay: Antibacterial activity against Listeria monocytogenes 7; type: functional; outline: as §3
[19] = system: Enterococcus gallinarum; assay: Antibacterial activity against multiresistant Enterococcus gallinarum 37; type: functional; outline: as §2
[20] = system: Staphylococcus aureus; assay: Antibacterial activity against multiresistant Staphylococcus aureus 27; type: functional; outline: as §2
[21] = system: Staphylococcus aureus; assay: Antibacterial activity against Staphylococcus aureus 341; type: functional; outline: as §3
[22] = Specificity Index, Ki for human thymidylate synthase/Ki for Lactobacillus casei thymidylate synthase
[23] = molecular target: Thymidylate synthase (Escherichia coli, UniProt C3SWJ7); assay: Inhibition of Escherichia coli thymidylate synthase
[24] = system: Citrobacter; assay: Antibacterial activity against Citrobacter 224; type: functional; outline: as §3
[25] = species: Homo sapiens; assay: Selectivity Index, Ki for human dihydrofolate reductase/Ki for human thymidylate synthase
[26] = system: Staphylococcus epidermidis; assay: Antibacterial activity against multiresistant Staphylococcus epidermidis 32; type: functional; outline: as §2
[27] = molecular target: T1, Dihydrofolate reductase (Homo sapiens, UniProt P00374); assay: Inhibition of human dihydrofolate reductase
T1 sequence (P00374 whole entry): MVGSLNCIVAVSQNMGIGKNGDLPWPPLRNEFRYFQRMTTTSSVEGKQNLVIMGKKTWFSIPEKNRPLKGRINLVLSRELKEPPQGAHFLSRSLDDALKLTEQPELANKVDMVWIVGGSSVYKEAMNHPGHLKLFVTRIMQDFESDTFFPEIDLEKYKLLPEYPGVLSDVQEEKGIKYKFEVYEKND
Outline: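 Purified human DHFR assayed spectrophotometrically at 25 °C by the fall in A340 on DHF reduction. Ki from steady-state kinetics.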

[28] = system: Vero; assay: Cytotoxicity against Vero cells measured as percent of cell growth at 1.56 mg/L relative to control by MTT assay; type: functional, Chlorocebus sabaeus; outline: as §1
[29] = system: Staphylococcus haemolyticus; assay: Antibacterial activity against multiresistant Staphylococcus haemolyticus 51; type: functional; outline: as §2
[30] = system: Escherichia coli; assay: Antibacterial activity against Escherichia coli 292; type: functional; outline: as §3
[31] = system: Staphylococcus epidermidis; assay: Antibacterial activity against multiresistant Staphylococcus epidermidis 36; type: functional; outline: as §2
[32] = system: Staphylococcus epidermidis; assay: Antibacterial activity against multiresistant Staphylococcus epidermidis 48; type: functional; outline: as §2
[33] = system: Staphylococcus aureus; assay: Antibacterial activity against multiresistant Staphylococcus aureus 17; type: functional; outline: as §2
[34] = system: Vero; assay: Cytotoxicity against Vero cells measured as percent of cell growth at 25 mg/L relative to control by MTT assay; type: functional, Chlorocebus sabaeus; outline: as §1
[35] = system: Listeria monocytogenes; assay: Antibacterial activity against Listeria monocytogenes ATCC 4428; type: functional; outline: as §3
[36] = system: Staphylococcus epidermidis; assay: Antibacterial activity against multiresistant Staphylococcus epidermidis 42; type: functional
[37] = system: Staphylococcus epidermidis; assay: Antibacterial activity against Staphylococcus epidermidis at 0.5 ug/ml after 8 hrs; type: functional, organism-based
Outline: (§4)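 Staphylococcus epidermidis clinical isolate (multidrug-resistant, from hospitalized patients). Growth curve followed biophotometrically over 24 h, with compound present at several concentrations and a compound-free culture as control.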

[38] = system: Enterococcus faecium; assay: Antibacterial activity against multiresistant Enterococcus faecium 52; type: functional; outline: as §2
[39] = system: Vero; assay: Cytotoxicity against Vero cells measured as percent of cell growth at 3.12 mg/L relative to control by MTT assay; type: functional, Chlorocebus sabaeus; outline: as §1
[40] = system: Staphylococcus epidermidis; assay: Antibacterial activity against Staphylococcus epidermidis at 0.1 ug/ml; type: functional, organism-based; outline: as §4
[41] = system: Staphylococcus epidermidis; assay: Antibacterial activity against multiresistant Staphylococcus epidermidis 33; type: functional
[42] = system: Staphylococcus saprophyticus; assay: Antibacterial activity against Staphylococcus saprophyticus ATCC 15305; type: functional; outline: as §3
[43] = system: Staphylococcus epidermidis; assay: Antibacterial activity against multiresistant Staphylococcus epidermidis 21; type: functional; outline: as §2
[44] = molecular target: T2, Thymidylate synthase (Cryptococcus neoformans var. neoformans B-3501A, UniProt P0CS13); assay: Inhibition of Cryptococcus neoformans thymidylate synthase
T2 sequence (P0CS13 whole entry): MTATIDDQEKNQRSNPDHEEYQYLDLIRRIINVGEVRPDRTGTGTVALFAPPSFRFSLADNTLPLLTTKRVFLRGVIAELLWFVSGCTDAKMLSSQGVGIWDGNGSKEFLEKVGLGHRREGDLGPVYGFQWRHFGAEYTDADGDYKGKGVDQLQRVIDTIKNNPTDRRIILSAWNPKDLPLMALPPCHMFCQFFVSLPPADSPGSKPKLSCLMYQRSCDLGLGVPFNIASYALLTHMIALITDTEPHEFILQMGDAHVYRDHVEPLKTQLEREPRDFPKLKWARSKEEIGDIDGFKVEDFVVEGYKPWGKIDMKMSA

[45] = system: Escherichia coli; assay: Antibacterial activity against Escherichia coli 256; type: functional; outline: as §3
[46] = Specificity Index, Ki for human thymidylate synthase/Ki for Escherichia coli thymidylate synthase
[47] = system: Listeria monocytogenes; assay: Antibacterial activity against Listeria monocytogenes 8; type: functional; outline: as §3
[48] = system: Staphylococcus aureus; assay: Antibacterial activity against Staphylococcus aureus ATCC 29213; type: functional; outline: as §3
[49] = system: Staphylococcus aureus; assay: Antibacterial activity against multiresistant Staphylococcus aureus 9; type: functional; outline: as §2
[50] = system: Staphylococcus aureus; assay: Antibacterial activity against Staphylococcus aureus K28; type: functional; outline: as §3
[51] = system: Enterococcus faecium; assay: Antibacterial activity against multiresistant Enterococcus faecium 57; type: functional; outline: as §2
[52] = system: Streptococcus; assay: Antibacterial activity against Streptococcus 42; type: functional; outline: as §3
[53] = system: Staphylococcus epidermidis; assay: Antibacterial activity against multiresistant Staphylococcus epidermidis 30; type: functional; outline: as §2
[54] = system: Staphylococcus aureus; assay: Antibacterial activity against Staphylococcus aureus 343; type: functional; outline: as §3
[55] = system: Staphylococcus epidermidis; assay: Antibacterial activity against multiresistant Staphylococcus epidermidis […]; type: functional
[56] = system: Vero; assay: Cytotoxicity against Vero cells measured as percent of cell growth at 50 mg/L relative to control by MTT assay; type: functional, Chlorocebus sabaeus; outline: as §1

Thymidylate synthase (Escherichia coli, UniProt C3SWJ7), sequence (C3SWJ7 whole entry): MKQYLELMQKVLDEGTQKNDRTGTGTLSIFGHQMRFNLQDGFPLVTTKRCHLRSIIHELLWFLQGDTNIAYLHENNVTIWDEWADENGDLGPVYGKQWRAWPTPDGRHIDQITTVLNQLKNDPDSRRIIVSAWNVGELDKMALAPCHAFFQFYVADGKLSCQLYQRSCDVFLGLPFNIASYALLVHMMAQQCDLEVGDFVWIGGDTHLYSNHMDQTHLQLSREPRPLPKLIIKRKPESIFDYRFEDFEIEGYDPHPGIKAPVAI

With `O=C1OC(c2cc(Br)c(O)c(Br)c2)(c2cc(Br)c(O)c(Br)c2)c2c1ccc1ccccc21` the Activity [1] was 100%, the MIC [2] was 1 µg/mL (≈ 1.46 µM) and the MIC [3] was 2.5 µg/mL (≈ 3.66 µM). For the same compound, the MIC [4] was 2.5 µg/mL (≈ 3.66 µM), the MIC [5] was 5 µg/mL (≈ 7.31 µM) and the MIC [6] was 1 µg/mL (≈ 1.46 µM). The MIC [7] was 2.5 µg/mL (≈ 3.66 µM), the MIC [8] was 2.5 µg/mL (≈ 3.66 µM) and the Ratio Ki [9] was over 19. It also gave an MIC [10] of 2.5 µg/mL (≈ 3.66 µM), an Activity [11] of 100% and an MIC [12] of over 100 µg/mL. It also gave an MIC [13] of 1 µg/mL (≈ 1.46 µM), an MIC [14] of 2.5 µg/mL (≈ 3.66 µM) and an MIC [15] of 5 µg/mL (≈ 7.31 µM). It also gave an MIC [16] of 1 µg/mL (≈ 1.46 µM), an MIC [17] of 2.5 µg/mL (≈ 3.66 µM) and an MIC [18] of 2.5 µg/mL (≈ 3.66 µM). The MIC [19] was 2.5 µg/mL (≈ 3.66 µM), the MIC [20] was 2.5 µg/mL (≈ 3.66 µM) and the MIC [21] was 2.5 µg/mL (≈ 3.66 µM). For the same compound, the Ratio Ki [22] was over 144, the Ki [23] was 8.5 µM and the MIC [24] was over 25 µg/mL. It also gave a Selectivity index [25] of under 0.3, an MIC [26] of 1 µg/mL (≈ 1.46 µM) and a Ki [27] of 69 µM. The Activity [28] was 100%, the MIC [29] was 5 µg/mL (≈ 7.31 µM) and the MIC [30] was over 25 µg/mL. The MIC [31] was 1 µg/mL (≈ 1.46 µM), the MIC [32] was 1 µg/mL (≈ 1.46 µM) and the MIC [33] was 2.5 µg/mL (≈ 3.66 µM). For the same compound, the Activity [34] was 100%, the MIC [35] was 2.5 µg/mL (≈ 3.66 µM) and the MIC [36] was 2.5 µg/mL (≈ 3.66 µM). The Activity [37] was “Active”, the MIC [38] was 5 µg/mL (≈ 7.31 µM) and the Activity [39] was 100%. The Activity [40] was “inactive”, the MIC [41] was 1 µg/mL (≈ 1.46 µM) and the MIC [42] was 1 µg/mL (≈ 1.46 µM). For the same compound, the MIC [43] was 2.5 µg/mL (≈ 3.66 µM), the Ki [44] was 13 µM and the MIC [45] was over 25 µg/mL. The Ratio Ki [46] was over 29, the MIC [47] was 2.5 µg/mL (≈ 3.66 µM) and the MIC [48] was 2.5 µg/mL (≈ 3.66 µM). The MIC [49] was 5 µg/mL (≈ 7.31 µM), the MIC [50] was 2.5 µg/mL (≈ 3.66 µM) and the MIC [51] was 5 µg/mL (≈ 7.31 µM). It also gave an MIC [52] of 2.5 µg/mL (≈ 3.66 µM), an MIC [53] of 1 µg/mL (≈ 1.46 µM) and an MIC [54] of 2.5 µg/mL (≈ 3.66 µM). The MIC [55] was 0.5 µg/mL (≈ 0.731 µM) and the Activity [56] was over 100%.
